Assays:
[1] = biological target: T1, Serine/threonine-protein kinase TBK1 (Homo sapiens) (UniProt Q9UHD2); experiment: Inhibition of TBK1 assessed as residual activity at 10 uM
T1 sequence (whole entry): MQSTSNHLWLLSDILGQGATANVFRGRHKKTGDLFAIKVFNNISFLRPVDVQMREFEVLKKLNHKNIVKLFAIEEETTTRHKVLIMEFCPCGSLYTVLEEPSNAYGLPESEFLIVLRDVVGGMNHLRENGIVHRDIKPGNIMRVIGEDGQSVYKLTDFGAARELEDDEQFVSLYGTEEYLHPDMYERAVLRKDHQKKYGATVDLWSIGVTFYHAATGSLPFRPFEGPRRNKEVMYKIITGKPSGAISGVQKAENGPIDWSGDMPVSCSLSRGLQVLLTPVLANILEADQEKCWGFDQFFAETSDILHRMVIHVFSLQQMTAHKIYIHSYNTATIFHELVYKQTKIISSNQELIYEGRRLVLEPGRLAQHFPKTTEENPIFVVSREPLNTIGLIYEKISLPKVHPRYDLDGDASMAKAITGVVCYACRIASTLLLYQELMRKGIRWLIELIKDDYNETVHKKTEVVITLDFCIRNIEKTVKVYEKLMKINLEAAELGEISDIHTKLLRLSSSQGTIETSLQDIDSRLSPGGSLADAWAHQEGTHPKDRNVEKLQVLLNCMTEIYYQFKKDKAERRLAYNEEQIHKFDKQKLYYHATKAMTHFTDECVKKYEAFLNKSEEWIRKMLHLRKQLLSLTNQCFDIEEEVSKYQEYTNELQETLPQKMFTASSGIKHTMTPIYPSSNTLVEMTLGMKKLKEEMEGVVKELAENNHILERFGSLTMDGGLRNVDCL
Summary of the method: (§1)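 Panel screen by radioactive kinase assay at a single inhibitor concentration. Score is the percent activity remaining relative to DMSO controls (100%).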

[2] = biological target: MAP kinase-interacting serine/threonine-protein kinase 1 (Homo sapiens) (UniProt Q9BUB5); experiment: Inhibition of MNK1 assessed as residual activity at 10 uM; summary of the method: as §1
[3] = biological target: T2, Inhibitor of nuclear factor kappa-B kinase subunit beta (Homo sapiens) (UniProt O14920); experiment: Inhibition of IKK-beta assessed as residual activity at 10 uM
T2 sequence (whole entry): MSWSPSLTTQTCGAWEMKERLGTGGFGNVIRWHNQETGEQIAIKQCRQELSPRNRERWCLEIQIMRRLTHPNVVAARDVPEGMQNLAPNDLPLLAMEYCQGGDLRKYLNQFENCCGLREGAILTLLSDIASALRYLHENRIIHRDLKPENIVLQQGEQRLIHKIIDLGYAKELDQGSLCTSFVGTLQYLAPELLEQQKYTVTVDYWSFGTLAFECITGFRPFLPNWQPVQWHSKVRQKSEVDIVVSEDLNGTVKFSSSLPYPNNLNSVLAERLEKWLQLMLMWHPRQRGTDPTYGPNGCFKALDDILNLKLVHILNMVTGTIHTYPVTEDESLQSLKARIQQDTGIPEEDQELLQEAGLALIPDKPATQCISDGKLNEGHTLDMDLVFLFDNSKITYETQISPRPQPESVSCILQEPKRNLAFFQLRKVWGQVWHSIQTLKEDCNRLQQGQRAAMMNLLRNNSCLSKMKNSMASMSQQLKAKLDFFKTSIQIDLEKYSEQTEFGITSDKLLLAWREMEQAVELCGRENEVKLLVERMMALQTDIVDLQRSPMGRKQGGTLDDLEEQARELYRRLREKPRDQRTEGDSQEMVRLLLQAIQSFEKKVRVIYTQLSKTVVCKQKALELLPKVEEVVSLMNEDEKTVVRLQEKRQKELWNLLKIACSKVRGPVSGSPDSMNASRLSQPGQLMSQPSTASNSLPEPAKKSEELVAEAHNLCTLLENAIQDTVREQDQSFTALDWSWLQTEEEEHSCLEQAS
Summary of the method: (§2)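 Kinase panel screen run as a radioactive activity assay at single compound concentration. Score reported as percent activity remaining relative to DMSO controls (100%).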

[4] = biological target: Rho-associated protein kinase 2 (Homo sapiens) (UniProt O75116); experiment: Inhibition of ROCK2 assessed as residual activity at 10 uM; summary of the method: as §1
[5] = biological target: T3, Serine/threonine-protein kinase Sgk1 (Homo sapiens) (UniProt O00141); experiment: Inhibition of SGK1 assessed as residual activity at 10 uM; summary of the method: as §1
T3 sequence (whole entry): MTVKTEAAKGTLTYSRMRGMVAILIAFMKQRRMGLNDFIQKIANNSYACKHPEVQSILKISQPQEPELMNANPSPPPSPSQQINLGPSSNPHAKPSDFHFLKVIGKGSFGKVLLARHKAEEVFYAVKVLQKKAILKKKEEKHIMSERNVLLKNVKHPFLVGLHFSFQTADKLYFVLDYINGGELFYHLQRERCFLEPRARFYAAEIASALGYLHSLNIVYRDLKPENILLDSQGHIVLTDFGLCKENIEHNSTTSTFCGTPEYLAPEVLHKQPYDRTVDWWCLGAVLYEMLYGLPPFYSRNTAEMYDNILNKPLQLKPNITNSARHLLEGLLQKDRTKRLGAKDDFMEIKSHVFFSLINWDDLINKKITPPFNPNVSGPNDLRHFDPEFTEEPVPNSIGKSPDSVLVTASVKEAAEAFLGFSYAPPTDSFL

[6] = biological target: Serine/threonine-protein kinase Chk2 (Homo sapiens) (UniProt O96017); experiment: Inhibition of CHK2 assessed as residual activity at 10 uM; summary of the method: as §2
[7] = Inhibition of VEGFR assessed as residual activity at 10 uM; summary of the method: as §1
[8] = biological target: T4, Eukaryotic elongation factor 2 kinase (Homo sapiens) (UniProt O00418); experiment: Inhibition of EF2K assessed as residual activity at 10 uM; summary of the method: as §2
T4 sequence (whole entry): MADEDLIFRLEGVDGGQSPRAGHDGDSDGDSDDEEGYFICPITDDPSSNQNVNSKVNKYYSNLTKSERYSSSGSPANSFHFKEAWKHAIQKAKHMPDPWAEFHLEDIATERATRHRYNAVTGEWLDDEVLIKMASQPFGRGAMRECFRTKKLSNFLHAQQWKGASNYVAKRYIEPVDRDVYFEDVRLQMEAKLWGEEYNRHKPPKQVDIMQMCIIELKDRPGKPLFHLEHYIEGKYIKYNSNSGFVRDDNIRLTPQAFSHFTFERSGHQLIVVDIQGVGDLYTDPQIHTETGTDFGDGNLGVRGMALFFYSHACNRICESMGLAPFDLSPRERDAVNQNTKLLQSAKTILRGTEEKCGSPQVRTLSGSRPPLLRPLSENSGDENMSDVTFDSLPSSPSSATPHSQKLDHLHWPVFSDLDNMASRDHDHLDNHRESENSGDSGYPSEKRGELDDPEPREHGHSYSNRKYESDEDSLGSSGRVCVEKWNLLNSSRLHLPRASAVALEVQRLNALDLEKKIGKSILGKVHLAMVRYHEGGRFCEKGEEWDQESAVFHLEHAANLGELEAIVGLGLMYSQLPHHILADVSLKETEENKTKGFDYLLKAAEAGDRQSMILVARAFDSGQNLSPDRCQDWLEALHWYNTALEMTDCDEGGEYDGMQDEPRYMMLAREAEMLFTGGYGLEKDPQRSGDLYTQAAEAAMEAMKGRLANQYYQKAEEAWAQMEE

Rho-associated protein kinase 2 (Homo sapiens), sequence (O75116 whole entry, looked up): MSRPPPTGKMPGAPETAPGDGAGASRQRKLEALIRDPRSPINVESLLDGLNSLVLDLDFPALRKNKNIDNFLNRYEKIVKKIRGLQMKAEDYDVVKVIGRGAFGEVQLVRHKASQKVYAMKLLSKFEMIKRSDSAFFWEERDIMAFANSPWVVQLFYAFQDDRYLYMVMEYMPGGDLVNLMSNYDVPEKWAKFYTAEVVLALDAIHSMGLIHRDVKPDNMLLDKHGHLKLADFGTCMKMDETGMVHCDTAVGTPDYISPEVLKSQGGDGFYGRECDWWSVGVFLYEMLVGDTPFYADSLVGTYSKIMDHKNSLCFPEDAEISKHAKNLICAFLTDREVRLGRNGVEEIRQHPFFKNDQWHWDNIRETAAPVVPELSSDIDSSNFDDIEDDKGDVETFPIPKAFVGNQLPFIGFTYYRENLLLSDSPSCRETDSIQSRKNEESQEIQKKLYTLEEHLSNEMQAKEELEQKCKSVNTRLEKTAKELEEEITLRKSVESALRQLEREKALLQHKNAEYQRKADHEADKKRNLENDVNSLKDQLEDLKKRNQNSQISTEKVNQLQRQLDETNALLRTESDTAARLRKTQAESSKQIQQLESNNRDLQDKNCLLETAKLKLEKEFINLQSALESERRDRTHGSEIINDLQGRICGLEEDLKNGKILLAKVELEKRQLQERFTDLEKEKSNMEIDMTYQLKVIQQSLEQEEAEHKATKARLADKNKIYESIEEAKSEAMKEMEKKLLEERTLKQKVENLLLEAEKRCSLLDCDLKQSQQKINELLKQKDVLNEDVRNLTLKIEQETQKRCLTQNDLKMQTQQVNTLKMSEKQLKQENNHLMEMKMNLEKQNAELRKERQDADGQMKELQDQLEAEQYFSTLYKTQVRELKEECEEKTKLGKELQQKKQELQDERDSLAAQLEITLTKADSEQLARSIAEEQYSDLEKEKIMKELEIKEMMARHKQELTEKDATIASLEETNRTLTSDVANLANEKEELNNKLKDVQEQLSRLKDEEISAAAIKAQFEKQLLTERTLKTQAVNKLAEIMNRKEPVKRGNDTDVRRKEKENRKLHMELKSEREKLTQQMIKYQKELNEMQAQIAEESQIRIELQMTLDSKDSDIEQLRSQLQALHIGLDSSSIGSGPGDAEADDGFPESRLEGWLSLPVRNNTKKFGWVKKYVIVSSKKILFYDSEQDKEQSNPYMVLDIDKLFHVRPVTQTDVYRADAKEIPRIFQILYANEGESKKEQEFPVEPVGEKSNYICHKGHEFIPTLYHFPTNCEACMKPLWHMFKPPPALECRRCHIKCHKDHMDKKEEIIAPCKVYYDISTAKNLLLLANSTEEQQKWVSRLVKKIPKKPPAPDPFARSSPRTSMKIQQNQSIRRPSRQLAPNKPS
Serine/threonine-protein kinase Chk2 (Homo sapiens), sequence (O96017 whole entry): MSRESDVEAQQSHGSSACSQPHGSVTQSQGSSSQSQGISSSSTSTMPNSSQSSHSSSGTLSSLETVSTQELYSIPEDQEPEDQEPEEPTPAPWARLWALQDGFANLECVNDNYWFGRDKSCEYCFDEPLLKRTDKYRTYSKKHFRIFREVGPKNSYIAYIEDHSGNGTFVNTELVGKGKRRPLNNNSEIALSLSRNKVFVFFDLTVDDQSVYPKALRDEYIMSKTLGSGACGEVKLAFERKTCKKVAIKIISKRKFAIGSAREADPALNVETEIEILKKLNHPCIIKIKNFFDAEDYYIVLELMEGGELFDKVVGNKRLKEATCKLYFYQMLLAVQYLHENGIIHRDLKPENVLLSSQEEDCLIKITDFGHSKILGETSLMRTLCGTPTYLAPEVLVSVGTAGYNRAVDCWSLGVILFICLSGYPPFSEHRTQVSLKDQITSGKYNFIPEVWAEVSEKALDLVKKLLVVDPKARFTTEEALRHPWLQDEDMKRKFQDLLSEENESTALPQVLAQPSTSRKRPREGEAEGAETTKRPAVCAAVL
MAP kinase-interacting serine/threonine-protein kinase 1 (Homo sapiens), sequence (Q9BUB5 whole entry, looked up): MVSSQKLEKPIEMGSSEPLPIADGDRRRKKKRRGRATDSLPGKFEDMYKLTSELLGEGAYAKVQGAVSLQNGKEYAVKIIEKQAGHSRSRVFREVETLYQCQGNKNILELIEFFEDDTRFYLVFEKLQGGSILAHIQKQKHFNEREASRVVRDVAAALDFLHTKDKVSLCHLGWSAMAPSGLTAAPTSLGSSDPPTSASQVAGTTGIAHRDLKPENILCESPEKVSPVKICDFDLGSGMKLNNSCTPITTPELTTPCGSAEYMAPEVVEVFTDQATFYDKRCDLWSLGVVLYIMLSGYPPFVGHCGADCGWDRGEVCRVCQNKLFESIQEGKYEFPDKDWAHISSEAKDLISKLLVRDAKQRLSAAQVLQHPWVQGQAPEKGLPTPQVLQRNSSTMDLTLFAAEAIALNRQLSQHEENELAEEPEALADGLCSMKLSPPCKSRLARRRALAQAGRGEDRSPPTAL

Row | SMILES | Activity [1] | Activity [2] | Activity [3] | Activity [4] | Activity [5] | Activity [6] | Activity [7] | Activity [8]
1 | CN1CCN(CCC(=O)Nc2ccc3c(C#N)cnc(Nc4cccc(Br)c4)c3c2)CC1 | 87% | 95% | 88% | 100% | 91% | 53% | 88% | 47%
2 | CN(C)CCCC(=O)Nc1ccc2c(C#N)cnc(Nc3cccc(Br)c3)c2c1 | 99% | 82% | 84% | 100% | 82% | 56% | 87% | 78%
3 | CN(C)C/C=C/C(=O)Nc1ccc2c(C#N)cnc(Nc3cccc(Br)c3)c2c1 | 82% | 61% | 79% | 100% | 82% | 51% | 74% | 88%

— ChEMBL document CHEMBL1641579, “Synthesis and biological evaluation of 7-substituted-1-(3-bromophenylamino)isoquinoline-4-carbonitriles as inhibitors of myosin light chain kinase and epidermal growth factor receptor” (Bioorg Med Chem, 2011)
